Assay results gathered from unrelated publications.
Each line is one published result; the experiments were not run side by side.
Cell line: K562
Observed: cell growth or viability

With `CN1CCC(NC2CCc3[nH]c4c(C(N)=O)ccc(-c5ccccc5Cl)c4c3C2)CC1` (centres unmarked) the IC50 was 0.0214 µM (96 h).
`O=C(NO)c1ccc(Cn2cnc3c(Nc4ccc(Cl)cc4)ncnc32)cc1` gave an IC50 of 13.8 µM (MTT; 72 h).
The IC50 of `COc1cccc2c1C(=O)c1c(O)c3c(c(O)c1C2=O)C[C@@](O)(C(=O)CO)C[C@@H]3O[C@H]1C[C@H](N)[C@H](O)[C@H](C)O1` is reported as 0.13 µM.
`Cc1sc2c(c1C)C(c1ccc(Cl)cc1)=N[C@@H](CC(=O)NCCCCNC(=O)COc1cccc3c1C(=O)N(C1CCC(=O)NC1=O)C3=O)c1nnc(C)n1-2` (some centres unmarked) has an IC50 of 0.73 µM (CCK-8; 72 h).
With `O=c1cc(OCc2cc(-c3ccc(C(F)(F)F)cc3)no2)c2ccccc2o1` the IC50 was over 100 µM (MTS; 72 h).
For `O=C(NO)c1ccc(Cn2cnc3c(Nc4ccc(F)c(Cl)c4)ncnc32)cc1`, the IC50 was 7.35 µM (MTT; 72 h).
`c1ccc(-c2cc(CNc3cccc4cccnc34)on2)nc1` gave an IC50 of 79.7 µM (MTS; 72 h).
With `CC(C)=CCc1ncc(/C=C2\NC(=O)[C@H](C(C)C)NC2=O)[nH]1` the IC50 was over 15 µM (MTT).
For `N/C(=N\O)c1ccc(-c2cc(CNc3cccc4cccnc34)on2)cc1`, the IC50 was 86.6 µM (MTS; 72 h).
`COc1ccc(Nc2ncnc3c2ncn3Cc2ccc(C(=O)NO)cc2)cc1` has an IC50 of 3.7 µM (MTT; 72 h).
With `C=CC(C)(C)c1[nH]cnc1/C=C1/NC(=O)[C@H](C(C)C)NC1=O` the IC50 was 1.77 µM (MTT).
